The list is a sample of the results.
PGC1a acetyl up: raises PGC1a acetylation signal in U2OS cells; 0.21% of 350,000 active; U2OS PGC1a acetylation AlphaScreen, overnight; activation, % at 15.6 µM;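 active = every replicate reaching activation of at least 50%, whatever the mean replicate activation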;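 note: hits raise the AlphaScreen acetylation signal above neutral controls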
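Test system: U2OS cells expressing flag-PGC1a plus GCN5; Amount: 7000 U2OS cells per well; Compound: single test concentration per compound; Incubation: compound overnight at 37 °C, each detection step 1 h RT; Signal: AlphaScreen lysate read.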
G6PC hep suppr: PGC-1a acetylation activator altering hepatocyte G6PC expression; shares compounds with PGC1a acetyl up; primary mouse hepatocytes, G6PC mRNA qPCR, forskolin; G6PC suppression (normalized activity, % of positive control; higher = more suppression), % at 26 µM; 240 tested, under 10 active;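 active = dose curves showing G6PC suppression whose half-maximal dose is at most twice the top valid dose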;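 note: G6PC expression relative to GAPDH housekeeping gene as delta delta Ct; 0% = median of neutral control wells and 100% = median of positive control wells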
Hep PCK1 suppr: PGC-1a acetylation activator altering hepatocyte PCK1 expression | PCK1 expression decrease, unspecified at 26 µM | primary mouse hepatocytes, PCK1 mRNA qPCR, forskolin-stimulated | 230 tested, under 10 active | AID 743465 | shares compounds with PGC1a acetyl up;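 active = compounds lowering PCK1 expression whose fitted half-maximal concentration is at most twice the top tested dose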;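 note: values are delta delta Ct of PCK1 relative to GAPDH; higher delta delta Ct means lower PCK1 expression so positive values indicate hits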
PGC1a hep suppr: hepatocyte PGC-1a expression change via PGC-1a acetylation activation. primary mouse hepatocytes, PGC-1a mRNA qPCR, forskolin; top dose 26 µM. AID 743467. max activity (PGC-1a expression decrease), %. 240 tested, under 10 active. shares compounds with PGC1a acetyl up;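 active = compound lowering PGC-1a expression with fitted half-maximal concentration at most twice its top tested dose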;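 note: 0% = neutral control wells median and 100% = positive control wells median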
* = called active by the depositor.

`C=C1C(=O)OC2C1CCC(C)C1(O)C=CC(=O)C21C` (stereo not given) gave PGC1a acetyl up 115*.
`C[C@@H]1O[C@@H](O[C@@H]2C=C3CC[C@@H]4C(CC[C@]5(C)[C@@H](c6ccc(=O)oc6)CC[C@]45O)[C@@]3(C)CC2)[C@H](O)[C@H](O)[C@H]1O` (stereo not given in full) gave PGC1a acetyl up -67.
O=c1[nH]c(=S)n(Cc2ccco2)c(O)c1C=NCc1cccs1 was read as PGC1a acetyl up -41.
COc1ccc(CC2NCC(O)C2OC(C)=O)cc1 (stereo not given) was read as PGC1a acetyl up -92.
For CCOc1ccc(-c2cc(C)[n+](CCc3ccc(OC)c(OC)c3)c(-c3ccc(OCC)cc3)c2)cc1 the results were PGC1a acetyl up 230*.
`CC1=C(C/C(C)=C/c2ccccc2)/C(=C/CO)[C@@H]2OC(=O)O[C@]2(C)C12CC2` gave PGC1a acetyl up -43.
CC1OC(OC2CC(O)C3(CO)C4C(O)CC5(C)C(C6=CC(=O)OC6)CCC5(O)C4CCC3(O)C2)C(O)C(O)C1O (stereo not given) was read as PGC1a acetyl up -81.
CC(=O)OC1C(O)C(C)OC(OC2C(OC(=O)C3CCC4C(C3)OC3(CC(OC(=O)/C=C/c5ccccc5)C(C)CO3)C43CO3)OC(C)C(O)C2OC(C)=O)C1O (stereo not given) was read as PGC1a acetyl up -78.
For C[C@H]1[C@@H](OS(=O)(=O)O)C[C@@H]2C[C@H]([C@@H](O)c3cc(=O)[nH]c(=O)[nH]3)NC3=NC[C@H]1N32 the results were PGC1a acetyl up -94.
`C[C@@H]1CN([C@H](C)CO)C(=O)c2c(c3ccccc3n2C)-c2ccccc2CO[C@@H]1CN(C)C(=O)Oc1ccccc1` gave PGC1a acetyl up 265*.
`CC(=O)OC[C@]12CCC(C)=C[C@H]1O[C@@H]1[C@H](O)[C@@H](OC(C)=O)[C@@]2(C)[C@]12CO2` gave PGC1a acetyl up -86.
Screening CC1CCOC(=O)C=CC=CC(=O)OC2CC3OC4C5OC5(C)C(O)CC4(COC(=O)C1O)C2(C)C31CO1 (stereo not given) returned PGC1a acetyl up -77.
Screening CCOC(=O)C1=Nc2ccccc2/C1=C\c1c(O)n(C)c(=O)n(C)c1=O returned PGC1a acetyl up -43.
COc1ccc(Oc2cc(NC(=O)c3nn(C)cc3[N+](=O)[O-])cc([N+](=O)[O-])c2)cc1 was read as PGC1a acetyl up -78.
`COC(=O)C12OCC34C(CC5C(C)=C(O)C(=O)CC5(C)C3C(O)C1O)OC(=O)C(OC(=O)/C=C(\C)C(C)C)C24` (stereo not given) gave PGC1a acetyl up -86.
Screening CCn1nc(-c2cccs2)nc2c(=O)n(C)c(=O)nc1-2 returned PGC1a acetyl up -40.
Screening CN(C)CCN=Cc1c(O)n(Cc2ccco2)c(=O)[nH]c1=O returned PGC1a acetyl up 82*.
C[C@@H]1O[C@@H](O[C@@H]2C=C3CCC4C(CC[C@]5(C)[C@@H](c6ccc(=O)oc6)CC[C@]45O)[C@@]3(C)CC2)[C@H](O)[C@H](O)[C@H]1O (stereo not given in full) was read as PGC1a acetyl up -60.
CC1CCC/C=C/C2CC(O)CC2C(O)/C=C/C(=O)O1 (stereo not given) was read as PGC1a acetyl up -73.
COc1ccc(CC2C(=O)NC(C)C(=O)N(C)C3C(=O)N(C)C(Cc4ccc(O)c(c4)Oc4ccc(cc4)C3O)C(=O)NC(C)C(=O)NC(C)C(=O)N2C)cc1 (stereo not given) was read as PGC1a acetyl up -76.
C[C@H]1CCC/C=C/[C@@H]2C[C@H](O)C[C@H]2[C@H](O)/C=C/C(=O)O1 was read as PGC1a acetyl up -69.
O=C1NCN(c2ccccc2)C12CCN(C(c1cccc3ccccc13)c1nnnn1C1CCCCC1)CC2 (stereo not given) was read as PGC1a acetyl up 67*, G6PC hep suppr -9, Hep PCK1 suppr 45 and PGC1a hep suppr inconclusive.
`CC1CC(C)(O)CC(C(O)CC2CC(=O)NC(=O)C2)C1=O` (stereo not given) gave PGC1a acetyl up -77.
For Cc1ccc(C[n+]2c(-c3ccc(C)cc3)cc(-c3ccc(C)cc3)cc2-c2ccc(C)cc2)cc1 the results were PGC1a acetyl up -67.
Screening C=C1C(=O)OC2CC(C)C3C=CC(=O)C3(C)C(O)C12 (stereo not given) returned PGC1a acetyl up -42.
Screening CC(N)C(=O)NC1C2C(=C(O)CC(O)C2O)C(=O)OC1(C)C(Cl)Cl (stereo not given) returned PGC1a acetyl up -74.
For COc1ccc(CCNC2(C#N)CCCCC2)cc1OC the results were PGC1a acetyl up -84.
Screening CC1=CC2OC3CC4OC(=O)C=CC=CC(C(C)O)OCC(O)C(C)CC(=O)OCC2(CC1O)C4(C)C31CO1 (stereo not given) returned PGC1a acetyl up -81.
CSCCC(c1nnnn1-c1c(C)cccc1C)N1CCC(n2c(=O)[nH]c3ccccc32)CC1 (stereo not given) was read as PGC1a acetyl up 89*, G6PC hep suppr inactive, Hep PCK1 suppr 775 and PGC1a hep suppr 149.
`Cc1nc2c(=O)n(C)c(=O)nc-2n(C)n1` gave PGC1a acetyl up -78.
